# Screening results: PubChem BioAssay, The Scripps Research Institute Molecular Screening Center
# A selection: hits, their analogues and other compounds. The true share with any hit is near 2.2%.
# SMARCA2 activ – SMARCA2 function activation, primary screen; MG213 cells, MMTV-luciferase reporter, dexamethasone, overnight; activation, % at 9.1 µM; hit rate 1% among 370,000; AID 652017; in the data active = activation above about 7.8%;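 note: 0% = vehicle wells and 100% = reference activator wells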
# NR2E3 ag-1 – activates human photoreceptor nuclear receptor NR2E3; Q9Y5X4; GST-NR2E3/biotin-RetCOR TR-FRET, 1536-well; inhibition of corepressor binding, % at 4.78 µM; hit rate 0.12% among 320,000; AID 2300;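 active = percent inhibition above the cutoff of mean plus 3 SD of all tested compounds, set per screening campaign, cut at about 20% in these data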;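 note: 0% = DMSO wells and 100% = biotin wells as full block of FRET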
# Target sequence (Q9Y5X4 whole entry, looked up): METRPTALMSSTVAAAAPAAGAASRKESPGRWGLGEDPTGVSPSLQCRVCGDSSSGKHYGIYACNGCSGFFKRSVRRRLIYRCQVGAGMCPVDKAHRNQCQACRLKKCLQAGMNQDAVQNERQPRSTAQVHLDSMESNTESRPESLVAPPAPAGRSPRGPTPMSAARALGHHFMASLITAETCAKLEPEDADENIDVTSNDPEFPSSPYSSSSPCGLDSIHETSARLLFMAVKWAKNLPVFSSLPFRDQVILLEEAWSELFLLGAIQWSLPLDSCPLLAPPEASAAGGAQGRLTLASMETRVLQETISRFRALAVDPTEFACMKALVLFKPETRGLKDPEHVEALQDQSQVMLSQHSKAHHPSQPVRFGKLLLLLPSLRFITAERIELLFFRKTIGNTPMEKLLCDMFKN
#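 Test system – NR2E3–RetCOR corepressor complex · Quantity – NR2E3 fusion 1.35 nM · Buffer or medium – Tris pH 7.5 · Incubation – Compound–protein incubation for 5 h at 4 °C · Technique – TR-FRET, Eu(K)-anti-GST donor, streptavidin-D2 acceptor, ex 340, em 617/671 nm · Evaluation – percent inhibition of 671/617 nm emission ratio versus biotin and DMSO controls · Plate – 1536-well format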
# NR2E3 ag-2 – agonists of human NR2E3 nuclear receptor; AID 602229; inhibition of corepressor binding, % at 3.98 µM; CHO-S Gal4-NCOR/VP16-NR2E3 two-hybrid, luciferase; hit rate 0.35% among 360,000; Q9Y5X4;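 active = inhibition above the mean of all tested compounds plus 3 SD, cut at about 70% in these data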;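 note: 0% = DMSO with NR2E3 transfected cells and 100% = cells lacking NR2E3 construct; higher means lower luciferase signal from less NR2E3 corepressor binding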
# COUP-TFII inh – NR2F2 (human) inhibition, primary screen; P24468; HEK293T NGFI-A luciferase reporter, luminescence; inhibition, % at 8.6 µM; hit rate 0.7% among 370,000; AID 686940;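 active = inhibition above a per-plate cutoff, mean inhibition of test wells between control levels plus 3 SD, cut at about 38% in these data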;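 note: cells cotransfected with COUP-TFII expression vector driving the NGFI-A reporter; 0% = median of COUP-TF2 test wells and 100% = reporter-only cells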
# GalR3 antag – blocks the human galanin receptor 3 | HEK293 GalR3-CNG cAMP membrane potential fluorescence; galR3 body fused to GalR1 C-terminus | inhibition, % at 3 µM | hit rate 0.44% among 360,000 | AID 651719;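 active = inhibition above the screen-wide average plus 3 SD, cut at about 13% in these data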;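 note: forskolin and galanin both at EC90 stimulate the cells; cAMP rise reported by CNG channel membrane potential dye signal; 0% = forskolin plus galanin with DMSO and 100% = forskolin alone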
# VP16 Luc counter – inhibits VP16 reporter, flagging COUP-TFII antagonist hits; shares compounds with COUP-TFII inh; HEK293 Gal4-VP16 luciferase reporter, luminescence; inhibition, % at 8.5 µM; hit rate 25% among 2,500; AID 687007; in the data active = inhibition above about 13%
# NR2F2 inh conf – COUP-TFII (NR2F2) inhibition, confirmation assay | shares compounds with COUP-TFII inh | HEK293 NGFI-A luciferase reporter, luminescence | inhibition, % at 8.5 µM | hit rate 45% among 2,500;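 active = mean inhibition over three repeats above a set limit taken from the earlier primary screen, cut at about 38% in these data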;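 note: 100% = cells given the luciferase reporter alone without the COUP-TF2 vector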
# The depositor's hits bear a star; nt = no result shown; ! = a repeat was not active.
SMILES,SMARCA2 activ,NR2E3 ag-1,NR2E3 ag-2,COUP-TFII inh,GalR3 antag,VP16 Luc counter,NR2F2 inh conf
COC(=O)c1c(C(=O)OC)c2ccccn2c1C(=O)c1ccccc1,4,2,-35,21,-11,nt,nt
Cc1ccccc1C(=O)NCCCCc1ccccc1,1,1,0,-19,0,nt,nt
Cc1cc(C)nc(-n2nc(C)c(Br)c2Nc2ccc(Br)cc2)n1,-4,-4,4,7,-7,nt,nt
COC(=O)c1c(NC(C)=O)sc2c1CCCC2,2,0,-36,-2,-4,nt,nt
O=C(Nc1ccc(Oc2ccccc2)cc1)c1cnc2n(c1=O)CCS2,-7,-2,20,43*,9,-58,38*
CCc1ccc(NC(=O)C2=CC(c3ccc(OC)c(OC)c3)=NS(=O)(=O)N2C)cc1,-7,-2,2,38*,nt,-2,26
Cc1noc(C)c1CSCC(=O)N1CCN(c2ccc([N+](=O)[O-])cc2)CC1,-7,5,34,38*,-5,2,26
COC(=O)c1ccc(Cn2ccc3ccc(-c4ccc5ccn(C(=O)c6cccc(OC)c6)c5c4)cc32)cc1,1,nt,nt,-8,nt,nt,nt
CN(CC(=O)NCc1ccncc1)S(=O)(=O)c1ccc(Cl)cc1,1,1,-11,2,-1,nt,nt
COC(=O)C1=C(C(=O)OC)[C@@]2([C@@H](Cc3ccc(C)cc3)Nc3ccccc3)C=C[C@@H]1O2,nt,nt,nt,81*,nt,31*,28
Nc1ncnc2c1ncn2[C@@H]1O[C@H](C(=O)NS(=O)(=O)c2cccc(F)c2)[C@@H](O)[C@H]1O,-4,nt,4,-14,-3,nt,nt
CC(C)(C)OC(=O)C1[C@H](O)C=CC[C@H]1S(=O)c1ccccc1 (stereo partly drawn),nt,nt,nt,-20,nt,nt,nt
Cc1cc(C(=O)COC(=O)c2cccc(NS(C)(=O)=O)c2)c(C)n1CC1CCCO1 (stereo not drawn),-5,nt,44,72*,-4,-26,57*
COc1cc(OC)c(N(C)S(=O)(=O)c2cccc(C(=O)OCC(=O)c3c[nH]c4ccccc34)c2)cc1Cl,-7,-1,1,62*,-10,6,53*
CC(C)c1ccc(CC(=O)N2CCC2(C)C(=O)Nc2cnc3ccccc3c2)cc1 (stereo not drawn),-7,nt,20,45*,-9,-3,11
C=C1C(=O)O[C@H]2C[C@H]1[C@@H](OC(C)=O)C/C(C)=C/CC/C(C)=C\CC[C@]2(C)O,-13,nt,29,40*,-1,32*,38*
CC1Cc2cc(-c3csc(NC(=O)Cc4cccs4)n3)ccc2N1S(C)(=O)=O (stereo not drawn),-8,-3,10,81*,10,-2,85*
Cc1cc(C)n(-c2nc(N(C)C)nc(N(C)C)n2)n1,-3,-6,8,7,-4,nt,nt
O=[N+]([O-])c1ccc2nc(CNc3nc(N4CCOCC4)nc4c3ncn4-c3ccsc3)[nH]c2c1,nt,nt,nt,58*,nt,28*,48*
Cc1ccc2c(c1)-c1c(cnn1CC(=O)NCCc1ccc(O)cc1)CO2,-3,nt,nt,10,nt,nt,nt
COC(=O)[C@]1(CNC(=O)Nc2ccc(C)c(Cl)c2)CC(=O)N(C)[C@@H]1c1ccccc1,-4,nt,nt,2,nt,nt,nt
COc1ccccc1N(C)S(=O)(=O)c1ccc(C(=O)Nc2nc(C)cs2)cc1,-5,-3,7,40*,-8,-10,12
O=C(c1ccccc1)c1sc(N2CCCCCC2)nc1-c1ccccc1,0,0,-13,-11,-2,nt,nt
O=S1(=O)CC2c3ccccc3CN2CN1C1CCCC1 (stereo not drawn),5,nt,nt,9,nt,nt,nt
CN(Cc1ccccc1)S(=O)(=O)c1cccc(C(=O)OCc2cccc([N+](=O)[O-])c2)c1,-1,nt,nt,-9,nt,nt,nt
CCn1c(C)cc(C(=O)CN2C(=O)c3ccccc3S2(=O)=O)c1C,-4,1,36,41*,-9,41*,72*
